Laboratory results from ChEMBL document CHEMBL3352137, “Modification on ursodeoxycholic acid (UDCA) scaffold. discovery of bile acid derivatives as selective agonists of cell-surface G-protein coupled bile acid receptor 1 (GP-BAR1)” (J Med Chem, 2014).
Activity calls are given as the source filed them. The rule behind the calls is not given here.

What was measured:
Mus musculus [1] = assay: Induction of FXR-mediated OST mRNA expression in CD1 mouse liver at 64 mg/kg, po measured 3 to 24 hrs post dose by real-time PCR method; assay type: functional, organism-based; set-up: dose 64 mg/kg
How it was run: (§1)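 Male CD1 mice (n = 3, 4) received a single oral dose of 64 mg/kg. Liver and ileum were collected at 6 or 24 h (3, 6 and 24 h also stated). Target mRNA was measured by SYBR real-time PCR (0.2 μM primers, 10 ng template, 40 cycles of 95 °C 20 s / 60 °C 30 s), with all reactions in triplicate. Comparison was versus control mice.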

Mus musculus [2] = assay: Induction of GPBAR1-mediated pro-glucagon-1 mRNA expression in CD1 mouse intestine at 64 mg/kg, po measured 6 hrs post dose by real-time PCR method; assay type: functional; how it was run: as §1
Mus musculus [3] = assay: Increase in plasma tauro-muricholic acid level in CD1 mouse model of ANIT-induced cholestasis at 16 mg/kg, po
Mus musculus [4] = assay: Increase in plasma bile acid level in CD1 mouse model of ANIT-induced cholestasis at 16 mg/kg, po
[5] = target: T1, G-protein coupled bile acid receptor 1 (Homo sapiens) (UniProt Q8TDU6); assay: (§2) Agonist activity at human GPBAR1 expressed in HEK293T cells assessed as stimulation of cAMP response element-mediated receptor transactivation by luciferase reporter gene assay; assay type: functional, cell-based; conditions: HEK-293T
T1 sequence (whole entry): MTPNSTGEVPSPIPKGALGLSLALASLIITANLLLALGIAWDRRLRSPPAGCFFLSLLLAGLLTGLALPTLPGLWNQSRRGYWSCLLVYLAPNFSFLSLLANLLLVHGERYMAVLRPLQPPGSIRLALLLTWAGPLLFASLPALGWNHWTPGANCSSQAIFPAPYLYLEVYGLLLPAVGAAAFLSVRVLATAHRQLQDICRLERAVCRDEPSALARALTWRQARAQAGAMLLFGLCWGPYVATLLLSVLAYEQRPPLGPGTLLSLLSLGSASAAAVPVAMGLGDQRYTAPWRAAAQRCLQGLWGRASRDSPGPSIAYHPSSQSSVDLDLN
How it was run: (§3)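 HEK-293T cells were cotransfected with a CRE-driven luc2P reporter (pGL4.29), pCMVSPORT6-human GP-BAR1 and a Renilla vector. 24 h after transfection they were stimulated for 18 h (10 μM single point; 0.1, 1 and 10 μM for EC50). Lysates were read for luciferase as a measure of intracellular cAMP rise, with TLCA 10 μM as reference. Data are mean ± standard error of at least three determinations in duplicate.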

[6] = target: T2, G-protein coupled bile acid receptor 1 (Homo sapiens, UniProt Q8TDU6); assay: as §2; assay type: functional, cell-based, HEK-293T; how it was run: as §3
T2 sequence (Q8TDU6 whole entry): T1 sequence (whole entry)

Mus musculus [7] = assay: Induction of FXR-mediated BSEP mRNA expression in CD1 mouse liver at 64 mg/kg, po measured 3 to 24 hrs post dose by real-time PCR method; assay type: functional, organism-based; set-up: dose 64 mg/kg; how it was run: as §1
Mus musculus [8] = assay: Increase in plasma tauro-cholic acid level in CD1 mouse model of ANIT-induced cholestasis at 16 mg/kg, po
HEK-293T = assay: Toxicity against HEK293T cells at 50 uM; assay type: cell-based; conditions: human
[9] = target: T3, Bile acid receptor (Homo sapiens) (UniProt Q96RI1); assay: Agonist activity at FXR (unknown origin) expressed in human HepG2 cells assessed as stimulation of FXR response element IR1-mediated receptor transactivation at 50 uM in presence of CDCA by luciferase reporter gene assay; assay type: cell-based
T3 sequence (whole entry): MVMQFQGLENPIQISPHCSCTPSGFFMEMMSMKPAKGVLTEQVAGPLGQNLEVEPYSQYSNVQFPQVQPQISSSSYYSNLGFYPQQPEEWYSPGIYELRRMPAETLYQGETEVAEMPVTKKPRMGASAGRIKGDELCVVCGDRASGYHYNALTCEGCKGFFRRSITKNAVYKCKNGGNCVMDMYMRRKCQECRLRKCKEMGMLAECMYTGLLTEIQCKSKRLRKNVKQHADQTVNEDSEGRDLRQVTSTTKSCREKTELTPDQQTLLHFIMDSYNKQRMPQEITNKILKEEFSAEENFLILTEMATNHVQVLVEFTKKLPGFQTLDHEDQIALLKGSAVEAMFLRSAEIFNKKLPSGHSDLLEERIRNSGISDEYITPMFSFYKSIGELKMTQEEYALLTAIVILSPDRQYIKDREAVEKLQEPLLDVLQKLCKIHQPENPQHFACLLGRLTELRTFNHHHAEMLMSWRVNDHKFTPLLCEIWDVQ
How it was run: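 HepG2 cells were cotransfected with pSG5-FXR, pSG5-RXR, the IR1-containing p(hsp27)-TK-LUC reporter and a Renilla vector (pGL4.70). 24 h after transfection they were stimulated for 18 h with 10 μM CDCA plus 50 μM compound. Lysates were read for luciferase. Data are the RLU/RRU ratio, mean ± standard error, compared with CDCA and untreated cells.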

Mus musculus [10] = assay: Induction of FXR-mediated OST mRNA expression in CD1 mouse liver at 64 mg/kg, po measured 24 hrs post dose by real-time PCR method; assay type: functional, organism-based; set-up: dose 64 mg/kg; how it was run: as §1
Mus musculus [11] = assay: Induction of FXR-mediated BSEP mRNA expression in CD1 mouse liver at 64 mg/kg, po measured 24 hrs post dose by real-time PCR method; assay type: functional, organism-based; set-up: dose 64 mg/kg; how it was run: as §1
Mus musculus [12] = assay: Effect on body weight loss in CD1 mouse model of ANIT-induced cholestasis at 64 mg/kg, po; assay type: functional, organism-based; set-up: dose 64 mg/kg
Mus musculus [13] = assay: Effect on plasma bile acid level in CD1 mouse model of ANIT-induced cholestasis at 64 mg/kg, po; assay type: functional, organism-based; set-up: dose 64 mg/kg

C[C@H](CCCCC(=O)O)[C@H]1CC[C@H]2[C@@H]3[C@@H](O)C[C@@H]4C[C@H](O)CC[C@]4(C)[C@H]3CC[C@]12C
Activity (Mus musculus [1]): inactive | fold change (FC) (Mus musculus [2]): 2 | Activity (Mus musculus [3]): Active | Activity (Mus musculus [4]): Active | Activity [5]: Dose-dependent effect | EC50 [6]: 17.2 µM | Activity (Mus musculus [7]): inactive | Activity (Mus musculus [8]): Active

C[C@H](CCCCC(=O)O)[C@H]1CC[C@H]2[C@@H]3[C@H](O)C[C@@H]4C[C@H](O)CC[C@]4(C)[C@H]3CC[C@]12C
Activity (HEK-293T): Toxic | Activity [9]: Active

C[C@H](CCO)[C@H]1CC[C@H]2[C@@H]3[C@@H](O)C[C@@H]4C[C@H](O)CC[C@]4(C)[C@H]3CC[C@]12C
Activity [5]: Dose-dependent effect | EC50 [6]: 24.4 µM

C[C@H](CCC(=O)O)[C@H]1CC[C@H]2[C@@H]3[C@@H](O)C[C@@H]4C[C@H](O)CC[C@]4(C)[C@H]3CC[C@]12C
Activity (Mus musculus [10]): Active | Activity (Mus musculus [11]): Active | Activity (Mus musculus [12]): inactive | Activity (Mus musculus [13]): inactive
